In assay [1] the target is T1, Adrenergic receptor alpha-2 (Rattus norvegicus, UniProt P22086+P19328+P22909).
T1 sequence (P22086 whole entry): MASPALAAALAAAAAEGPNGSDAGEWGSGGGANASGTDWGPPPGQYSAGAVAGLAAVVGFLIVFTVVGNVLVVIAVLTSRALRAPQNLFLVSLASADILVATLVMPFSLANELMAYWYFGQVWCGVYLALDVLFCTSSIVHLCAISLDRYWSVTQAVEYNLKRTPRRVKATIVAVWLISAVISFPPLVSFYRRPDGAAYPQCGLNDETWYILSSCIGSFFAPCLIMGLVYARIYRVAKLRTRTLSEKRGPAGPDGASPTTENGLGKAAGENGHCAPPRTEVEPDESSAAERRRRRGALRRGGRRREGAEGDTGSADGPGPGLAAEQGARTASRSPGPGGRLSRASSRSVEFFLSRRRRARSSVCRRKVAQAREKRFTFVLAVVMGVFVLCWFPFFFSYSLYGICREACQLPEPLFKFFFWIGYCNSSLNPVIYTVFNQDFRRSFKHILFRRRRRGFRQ
T1 sequence (P19328 whole entry): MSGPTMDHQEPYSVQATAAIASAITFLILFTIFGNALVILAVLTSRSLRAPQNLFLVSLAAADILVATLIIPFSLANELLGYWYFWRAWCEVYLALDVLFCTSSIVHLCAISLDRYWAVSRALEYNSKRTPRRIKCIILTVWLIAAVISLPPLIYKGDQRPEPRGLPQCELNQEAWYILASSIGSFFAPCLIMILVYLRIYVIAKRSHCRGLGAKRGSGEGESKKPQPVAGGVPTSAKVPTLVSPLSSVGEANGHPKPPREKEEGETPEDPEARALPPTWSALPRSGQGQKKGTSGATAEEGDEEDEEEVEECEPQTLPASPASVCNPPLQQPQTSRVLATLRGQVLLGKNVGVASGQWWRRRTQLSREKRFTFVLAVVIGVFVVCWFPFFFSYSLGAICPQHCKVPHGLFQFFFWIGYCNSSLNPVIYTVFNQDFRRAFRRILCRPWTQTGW
T1 sequence (P22909 whole entry): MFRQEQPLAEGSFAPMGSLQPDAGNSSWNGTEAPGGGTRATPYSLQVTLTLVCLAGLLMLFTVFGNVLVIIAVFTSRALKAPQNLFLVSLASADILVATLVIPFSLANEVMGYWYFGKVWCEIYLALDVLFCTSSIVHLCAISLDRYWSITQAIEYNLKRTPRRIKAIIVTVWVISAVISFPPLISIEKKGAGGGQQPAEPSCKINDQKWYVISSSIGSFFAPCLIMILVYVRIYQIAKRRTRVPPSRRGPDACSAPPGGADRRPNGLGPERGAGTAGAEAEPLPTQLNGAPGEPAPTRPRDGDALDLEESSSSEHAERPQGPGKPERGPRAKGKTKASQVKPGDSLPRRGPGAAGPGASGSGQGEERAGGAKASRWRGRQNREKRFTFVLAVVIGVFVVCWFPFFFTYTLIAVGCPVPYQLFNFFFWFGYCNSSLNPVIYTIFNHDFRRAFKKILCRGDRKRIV
In words: Alpha-2 adrenergic receptor blocking activity against clonidine-induced depression of the twitch response in prostatic portion of rat vas deferens. It is filed as tissue-based. In short, it runs like this: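 Prostatic halves (12 mm) from male albino rat vas deferens, Krebs with propranolol 1 μM and cocaine 10 μM, 0.5–0.8 g tension, field-stimulated at 0.1 Hz, 3-ms pulses, 10-35 V. After ≥1 h equilibration, cumulative clonidine curves on twitch inhibition before and after 30 min antagonist. Dose ratios taken at 50% twitch inhibition; pA2 via Schild plot, slope constrained to -1.0.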

Assay [2] deals with T2, Adrenergic receptor alpha-1 (Rattus norvegicus, UniProt P15823+P23944+P43140).
T2 sequence (P15823 whole entry): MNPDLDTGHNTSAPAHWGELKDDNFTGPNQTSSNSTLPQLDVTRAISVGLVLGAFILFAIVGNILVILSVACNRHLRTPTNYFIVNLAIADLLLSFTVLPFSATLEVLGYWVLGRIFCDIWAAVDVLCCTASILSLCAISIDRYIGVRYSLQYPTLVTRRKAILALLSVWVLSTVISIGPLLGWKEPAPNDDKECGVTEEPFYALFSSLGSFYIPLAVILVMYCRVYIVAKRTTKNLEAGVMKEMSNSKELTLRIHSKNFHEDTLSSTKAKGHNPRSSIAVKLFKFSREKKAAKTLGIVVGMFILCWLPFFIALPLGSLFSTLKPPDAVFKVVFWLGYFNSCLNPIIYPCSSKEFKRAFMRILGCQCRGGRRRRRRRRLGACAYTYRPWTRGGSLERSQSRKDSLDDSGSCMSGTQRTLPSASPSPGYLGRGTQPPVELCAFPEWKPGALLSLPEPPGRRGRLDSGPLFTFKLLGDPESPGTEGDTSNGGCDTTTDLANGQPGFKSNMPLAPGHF
T2 sequence (P23944 whole entry): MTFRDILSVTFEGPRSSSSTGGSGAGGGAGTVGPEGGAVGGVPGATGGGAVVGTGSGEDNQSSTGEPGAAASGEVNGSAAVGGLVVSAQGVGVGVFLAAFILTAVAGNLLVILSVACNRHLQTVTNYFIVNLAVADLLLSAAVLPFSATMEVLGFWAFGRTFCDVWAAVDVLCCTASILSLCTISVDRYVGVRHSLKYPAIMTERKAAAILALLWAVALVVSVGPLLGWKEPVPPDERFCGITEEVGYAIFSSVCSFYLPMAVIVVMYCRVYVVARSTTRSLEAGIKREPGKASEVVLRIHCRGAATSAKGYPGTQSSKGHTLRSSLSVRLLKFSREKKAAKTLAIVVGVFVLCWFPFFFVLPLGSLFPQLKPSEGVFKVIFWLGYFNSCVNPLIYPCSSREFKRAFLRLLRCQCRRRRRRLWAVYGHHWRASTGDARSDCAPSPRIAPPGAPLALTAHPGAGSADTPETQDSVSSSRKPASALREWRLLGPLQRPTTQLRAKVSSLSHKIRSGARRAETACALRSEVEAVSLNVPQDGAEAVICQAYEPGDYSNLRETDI
T2 sequence (P43140 whole entry): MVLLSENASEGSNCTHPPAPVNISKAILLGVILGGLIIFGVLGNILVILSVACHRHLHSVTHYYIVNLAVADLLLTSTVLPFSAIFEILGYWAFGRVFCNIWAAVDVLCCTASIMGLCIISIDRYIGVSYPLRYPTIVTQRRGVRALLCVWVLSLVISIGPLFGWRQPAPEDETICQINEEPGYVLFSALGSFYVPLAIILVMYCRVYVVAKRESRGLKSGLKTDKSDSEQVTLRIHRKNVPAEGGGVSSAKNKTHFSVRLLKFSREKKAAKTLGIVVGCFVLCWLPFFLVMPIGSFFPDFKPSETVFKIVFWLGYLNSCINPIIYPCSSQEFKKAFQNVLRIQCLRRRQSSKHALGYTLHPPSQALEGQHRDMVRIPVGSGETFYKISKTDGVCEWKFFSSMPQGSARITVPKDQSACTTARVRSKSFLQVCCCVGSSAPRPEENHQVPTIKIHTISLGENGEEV
In words: Alpha-1 adrenergic receptor blocking activity against norepinephrine-induced contraction in epididymal portion of rat vas deferens. It is filed as tissue-based. In a few lines:
(§1)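 Epididymal halves (14 mm) of vas deferens from male albino rats (175-200 g), Krebs with propranolol 1 μM and cocaine 10 μM, 0.4 g tension. Equilibrated ≥1 h; cumulative norepinephrine curves, first discarded, second control, third after 30 min antagonist. Time-control tissues run in parallel. pA2 from Schild plots constrained to slope -1.0, each concentration tested five times.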

Assay [3] has as its target Adrenergic receptor alpha (Rattus norvegicus) (UniProt P15823+P23944+P43140+P22086+P19328+P22909). In words: The alpha-1/alpha-2 selectivity ratio is the antilog of the difference between pA2 values at alpha-1 and alpha-2 adrenoceptors.
Assay [4] addresses T2, Adrenergic receptor alpha-1. The experiment in a line: Alpha-1-Adrenoceptor blocking activity against norepinephrine-induced contraction in epididymal portion of rat vas deferens. Format: functional, tissue-based. In a few lines:
as §1

What is called pA2 is a measure of antagonist potency on a negative log scale. A high value points to higher antagonist potency. As for `COc1cccc(OC)c1OCCNC[C@@H]1COc2ccccc2[C@@H]1O`, the pA2 in assay [1] was 6.1; in assay [2], 7.22. In assay [3], the Selectivity was 13.
Turning to `COc1cccc(OC)c1OCCNC[C@@H]1CSc2ccccc2O1`, the pA2 in assay [1] is on record as 6.15; in assay [2] it was 9.05. In addition, in assay [3], the Selectivity came out at 469.
`COc1cccc(OC)c1OCCNC[C@@H]1CCc2ccccc2O1`: the pA2 in assay [1] is recorded as 7.05; in assay [4], 9.2. Moreover, in assay [3], the Selectivity is 141.
As to `COc1cccc(OC)c1OCCNC[C@@H]1COc2ccccc2C1=O`, the pA2 in assay [1] came to 6.52; in assay [2], 8.93. For the same compound, the Selectivity in assay [3] was found to be 257.
As for `COc1cccc(OC)c1OCCNCc1ccc2ccccc2c1`, the results for the pA2 in assay [1] and in assay [2] were 6.4 and 7.75, respectively. In addition, in assay [3], the Selectivity turned out to be 22.
With `COc1cccc(OC)c1OCCNCC1COc2ccccc2O1` (stereo not given), the figures for the pA2 in assay [1] and in assay [2] were 6.63 and 9.24, respectively. Further, in assay [3], the Selectivity was determined as 407.
In the case of `COc1cccc(OC)c1OCCNC[C@@H]1COc2ccccc2S1`, the pA2 in assay [1] is 6.09; in assay [2], 7.94. Also, the Selectivity in assay [3] came to 71.
With `COc1cccc(OC)c1OCCNC[C@@H]1COc2ccccc2[C@H]1O`, the results for the pA2 in assay [1] and in assay [2] were 6.09 and 7.33, respectively. Further, in assay [3], the Selectivity is 17.
Take `COc1cccc(OC)c1OCCNC[C@@H]1COc2ccccc2C1`: the pA2 in assay [1] came to 6.28; in assay [2] it was 7.97. The Selectivity in assay [3] amounted to 49.
For `COc1cccc(OC)c1OCCNC[C@@H]1C[S@+]([O-])c2ccccc2O1` (relative stereo), in that order: 6.24, 7.54 and 20.
The matching figures for `COc1cccc(OC)c1OCCNC[C@@H]1CSc2ccccc2C1=O`: 6.53, 8.89 and 229.
With `COc1cccc(OC)c1OCCNCc1cc2ccccc2[nH]1`, the results for the pA2 in assay [1] and in assay [4] were 6.04 and 6.6, respectively. Further, in assay [3], the Selectivity worked out at 4.
As for `COc1cccc(OC)c1OCCNC[C@@H]1C[S@@+]([O-])c2ccccc2O1` (relative stereo), the pA2 in assay [1] was found to be 6.24; in assay [2], 7.71. Moreover, the Selectivity in assay [3] was 30.
As for `COc1cccc(OC)c1OCCNCc1cccc2ccccc12`, the figures for the pA2 in assay [1] and in assay [2] were 6.41 and 7.33, respectively. Further, in assay [3], the Selectivity was 8.
As for `COc1cccc(OC)c1OCCNC[C@@H]1CS(=O)(=O)c2ccccc2O1`, the pA2 in assay [1] stood at 5.8; in assay [4] it was 6.6. In addition, in assay [3], the Selectivity is 6.

For the origin of these results see ChEMBL document CHEMBL1124252, “Structure-activity relationships in 1,4-benzodioxan-related compounds. Investigation on the role of the dehydrodioxane ring on alpha 1-adrenoreceptor blocking activity” (J Med Chem, 1988).
